From ChEMBL document CHEMBL1806372, “Cytotoxic ring A-modified steroid analogues derived from Grundmann's ketone” (Eur J Med Chem, 2011)
Activity calls are given as the source filed them. The calls are words filed in the database; no cut-off is given here.

Key:
Assay type in all cases: functional
NCI-H226 = experiment: Growth inhibition of human NCI-H226 cells assessed as cell growth at 10^-5 M after 48 hrs by sulforhodamine B assay; details: NCI-H226, 48 h, read-out: Activity
Outline: (§1)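 NCI-60 single high-dose screen run under the NCI protocol. Cells were incubated with compound at 10^-5 M for 48 h. The end point was determined by sulforhodamine B protein staining. Results are reported as percent growth of treated cells relative to untreated control cells.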

[1] = Growth inhibition of human Hs 578T cells assessed as cell growth at 10^-5 M after 48 hrs by sulforhodamine B assay; details: read-out: Activity
Outline: (§2)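 NCI 60-cell panel single high-dose screen: compound applied at 10^-5 M for 48 h, endpoint by sulforhodamine B protein-binding dye. Values reported as growth percent of treated cells relative to untreated control cells.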

SW-620 = experiment: Growth inhibition of human SW620 cells assessed as cell growth at 10^-5 M after 48 hrs by sulforhodamine B assay; details: SW-620, 48 h, read-out: Activity
Outline: (§3)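 NCI 60-cell panel single-dose screen under the NCI protocol. Cells are exposed to compound at one concentration (10^-5 M) for 48 h. The end point is protein staining with sulforhodamine B. Each line is reported as percent growth of treated cells relative to untreated control cells.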

SK-MEL-2 = experiment: Growth inhibition of human SK-MEL-2 cells assessed as cell growth at 10^-5 M after 48 hrs by sulforhodamine B assay; details: SK-MEL-2, 48 h, read-out: Activity; outline: as §1
NCI-H522 = experiment: Growth inhibition of human NCI-H522 cells assessed as cell growth at 10^-5 M after 48 hrs by sulforhodamine B assay; details: NCI-H522, 48 h, read-out: Activity; outline: as §1
HCC 2998 = experiment: Growth inhibition of human HCC2998 cells assessed as cell growth at 10^-5 M after 48 hrs by sulforhodamine B assay; details: HCC 2998, 48 h, read-out: Activity; outline: as §2
HOP-62 = experiment: Growth inhibition of human HOP62 cells assessed as cell growth at 10^-5 M after 48 hrs by sulforhodamine B assay; details: HOP-62, 48 h, read-out: Activity; outline: as §2
UACC-257 = experiment: Growth inhibition of human UACC257 cells assessed as cell growth at 10^-5 M after 48 hrs by sulforhodamine B assay; details: UACC-257, 48 h, read-out: Activity; outline: as §3
U-251 = experiment: Growth inhibition of human U251 cells assessed as cell growth at 10^-5 M after 48 hrs by sulforhodamine B assay; details: U-251, 48 h, read-out: Activity; outline: as §3
SK-OV-3 = experiment: Growth inhibition of human SKOV3 cells assessed as cell growth at 10^-5 M after 48 hrs by sulforhodamine B assay; details: SK-OV-3, 48 h, read-out: Activity; outline: as §3
OVCAR-4 = experiment: Growth inhibition of human OVCAR4 cells assessed as cell growth at 10^-5 M after 48 hrs by sulforhodamine B assay; details: OVCAR-4, 48 h, read-out: Activity; outline: as §1
HCT-15 = experiment: Growth inhibition of human HCT15 cells assessed as cell growth at 10^-5 M after 48 hrs by sulforhodamine B assay; details: HCT-15, 48 h, read-out: Activity; outline: as §2
PC-3 = experiment: Growth inhibition of human PC3 cells assessed as cell growth at 10^-5 M after 48 hrs by sulforhodamine B assay; details: PC-3, 48 h, read-out: Activity; outline: as §1
Malme-3M = experiment: Growth inhibition of human MALME-3M cells assessed as cell growth at 10^-5 M after 48 hrs by sulforhodamine B assay; details: read-out: Activity; outline: as §1
HL-60(TB) = experiment: Growth inhibition of human HL-60(TB) cells assessed as cell growth at 10^-5 M after 48 hrs by sulforhodamine B assay; details: HL-60, 48 h, read-out: Activity
Outline: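 NCI single high-dose screen across the 60-cell panel (leukemia, melanoma, lung, colon, brain, breast, ovary, kidney, prostate), run per NCI protocol. Cells incubated with compound at 10^-5 M for 48 h. Sulforhodamine B protein-binding dye end point. Reported as growth percent of treated vs untreated control cells.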

HOP-92 = experiment: Growth inhibition of human HOP92 cells assessed as cell growth at 10^-5 M after 48 hrs by sulforhodamine B assay; details: HOP-92, 48 h, read-out: Activity; outline: as §2
Yarrowia lipolytica = experiment: Antifungal activity against Yarrowia lipolytica assessed as zone of inhibition at 5 uL and 28 degC after 36 hrs by disk diffusion method
Outline: (§4)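 Agar disc diffusion with the test compound applied as a 1% (w/v) DMSO solution. Yeasts were grown on AC agar and Aspergillus niger on potato dextrose broth agar, each strain spread evenly. Plates were covered and kept 36 h at 28 °C, and the inhibition zone diameter was read in mm. Clotrimazole served as reference.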

Nakaseomyces glabratus = experiment: Antifungal activity against Candida glabrata assessed as zone of inhibition at 5 uL and 28 degC after 36 hrs by disk diffusion method; outline: as §4
SF-539 = experiment: Growth inhibition of human SF539 cells assessed as cell growth at 10^-5 M after 48 hrs by sulforhodamine B assay; details: SF-539, 48 h, read-out: Activity; outline: as §1
NCI-H23 = experiment: Growth inhibition of human NCI-H23 cells assessed as cell growth at 10^-5 M after 48 hrs by sulforhodamine B assay; details: NCI-H23, 48 h, read-out: Activity; outline: as §1
MCF7 = experiment: Growth inhibition of human MCF7 cells assessed as cell growth at 10^-5 M after 48 hrs by sulforhodamine B assay; details: MCF7, 48 h, read-out: Activity; outline: as §1
CCRF-CEM = experiment: Growth inhibition of human CCRF-CEM cells assessed as cell growth at 10^-5 M after 48 hrs by sulforhodamine B assay; details: read-out: Activity; outline: as §2
OVCAR-3 = experiment: Growth inhibition of human OVCAR3 cells assessed as cell growth at 10^-5 M after 48 hrs by sulforhodamine B assay; details: OVCAR-3, 48 h, read-out: Activity; outline: as §1
Staphylococcus equorum = experiment: Antibacterial activity against Staphylococcus equorum assessed as zone of inhibition at 5 uL and 32 degC after 36 hrs at by disk diffusion method
Outline: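 Disc diffusion on AC agar, each strain spread evenly over the medium; test compounds given as 1% (w/v) DMSO solutions. Plates covered and incubated 36 h at 32 °C, then the diameter of the zone of inhibited growth measured in mm. Tetracycline served as antibacterial reference.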

SF-295 = experiment: Growth inhibition of human SF295 cells assessed as cell growth at 10^-5 M after 48 hrs by sulforhodamine B assay; details: SF-295, 48 h, read-out: Activity; outline: as §1
RPMI-8226 = experiment: Growth inhibition of human RPMI8226 cells assessed as cell growth at 10^-5 M after 48 hrs by sulforhodamine B assay; details: RPMI-8226, 48 h, read-out: Activity; outline: as §1
LOX IMVI = experiment: Growth inhibition of human LOXIMVI cells assessed as cell growth at 10^-5 M after 48 hrs by sulforhodamine B assay; details: read-out: Activity; outline: as §2
EKVX = experiment: Growth inhibition of human EKVX cells assessed as cell growth at 10^-5 M after 48 hrs by sulforhodamine B assay; details: read-out: Activity; outline: as §2
BT-549 = experiment: Growth inhibition of human BT549 cells assessed as cell growth at 10^-5 M after 48 hrs by sulforhodamine B assay; details: BT-549, 48 h, read-out: Activity; outline: as §2

SMILES	growth at 10 µM (NCI-H226) [%]	growth at 10 µM [1] [%]	growth at 10 µM (SW-620) [%]	growth at 10 µM (SK-MEL-2) [%]	growth at 10 µM (NCI-H522) [%]	growth at 10 µM (HCC 2998) [%]	growth at 10 µM (HOP-62) [%]	growth at 10 µM (UACC-257) [%]	growth at 10 µM (U-251) [%]	growth at 10 µM (SK-OV-3) [%]	growth at 10 µM (OVCAR-4) [%]	growth at 10 µM (HCT-15) [%]	growth at 10 µM (PC-3) [%]	growth at 10 µM (Malme-3M) [%]	growth at 10 µM (HL-60(TB)) [%]	growth at 10 µM (HOP-92) [%]	diameter of the inhibition zone (DIZ) (Yarrowia lipolytica)	diameter of the inhibition zone (DIZ) (Nakaseomyces glabratus)	growth at 10 µM (SF-539) [%]	growth at 10 µM (NCI-H23) [%]	other results
CC(C)CCC[C@@H](C)[C@H]1CC[C@H]2C3=CC[C@@H]4C(=O)C=CC(=O)[C@@H]4[C@@H]3CC[C@]12C	42	8.12	20.4	41.9	-46.1	-75.5	12.1	28.7	11.5	10.5	-9.33	11.3	9.01	17.5	-5.46	-28.9	inactive	inactive	38.2	8.4	growth at 10 µM (MCF7): 8.65%; growth at 10 µM (CCRF-CEM): 17%; growth at 10 µM (OVCAR-3): 2.72%; diameter of the inhibition zone (DIZ) (Staphylococcus equorum): inactive; growth at 10 µM (SF-295): -25.6%; growth at 10 µM (RPMI-8226): 8.72%; growth at 10 µM (LOX IMVI): -43.4%; growth at 10 µM (EKVX): -10%; growth at 10 µM (BT-549): -1.63%
CC(C)CCC[C@@H](C)[C@H]1CC[C@H]2C3=CCn4c(=O)ccc(=O)n4[C@@H]3CC[C@]12C	-91.8	-12.2	-91.6	-93	-66.1	-100	-93.3	-97.5	-96.9	-100	-32.4	-63.7	-85.5	-98	-43.3	-94	7 mm	8 mm	-96.8	-55.4	growth at 10 µM (MCF7): -92.5%; growth at 10 µM (CCRF-CEM): -2.44%; growth at 10 µM (OVCAR-3): -96.5%; diameter of the inhibition zone (DIZ) (Staphylococcus equorum): inactive; growth at 10 µM (SF-295): -99.5%; growth at 10 µM (RPMI-8226): -41.5%; growth at 10 µM (LOX IMVI): -89.5%; growth at 10 µM (EKVX): -82.2%; growth at 10 µM (BT-549): -30.9%
CC(C)CCC[C@@H](C)[C@H]1CC[C@H]2[C@@H]3CCN4C(=O)CCC(=O)N4[C@@H]3CC[C@]12C	90.3	97	93.2	114	80.2	86.6	87.7	76.2	106	99.3	103	106	70.5	95.6	72	77.5	15 mm	inactive	104	87	growth at 10 µM (MCF7): 88.5%; growth at 10 µM (CCRF-CEM): 87.4%; growth at 10 µM (OVCAR-3): 104%; diameter of the inhibition zone (DIZ) (Staphylococcus equorum): 9 mm; growth at 10 µM (SF-295): 88.6%; growth at 10 µM (RPMI-8226): 56.6%; growth at 10 µM (LOX IMVI): 84.5%; growth at 10 µM (EKVX): 83.3%; growth at 10 µM (BT-549): 84.7%
